Measurements from ChEMBL document CHEMBL1122607, “Heterocyclic analogues of chlorcyclizine with potent hypolipidemic activity” (J Med Chem, 1984).
Values joined by “and” are separate entries in the source; they are usually repeats but may differ in a detail not shown here. Identical values can stand only once.

How the values were obtained:
Rattus norvegicus [1] = test: Hypolipidemic activity was measured as reduction in rat serum triglyceride after oral administration in male Wistar rats at 50 mg / (kg day); type: functional
How it was run: (§1)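 Cholesterol-fed rats given the test compound orally by gavage on the last 3 days, with controls receiving vehicle (0.5% tragacanth mucilage). After overnight starvation, rats were killed under CO2 3 h after the last dose and bled by cardiac puncture. Serum cholesterol and triglyceride were measured by autoanalyzer and expressed as percentage reduction from control levels, with Student's t test.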

Rattus norvegicus [2] = test: Hypolipidemic activity was measured as reduction in rat serum cholesterol after oral administration in male Wistar rats at 100 mg/(kg day); type: functional; how it was run: as §1
Rattus norvegicus [3] = test: Hypolipidemic activity was measured as reduction in rat serum triglyceride after oral administration in male Wistar rats at 100 mg / (kg day); type: functional; how it was run: as §1
[4] = The therapeutic safety margin (TSM) is the ratio of the minimum lethal dose (mg/kg)to the MED; type: ADME, organism-based; conditions: in vivo
How it was run: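 Young male Wistar rats, eight per group, on cholesterol/cholic acid-supplemented or normal diet; graded oral gavage doses daily for 14 days; vehicle controls (0.5% tragacanth mucilage). Mortalities recorded to give the minimum lethal daily dose. After overnight fasting, serum cholesterol assayed by autoanalyzer. MED is the dose giving a significant (t test) 30% cholesterol fall, from the log dose/response curve. TSM = minimum lethal dose/MED.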

Rattus norvegicus [5] = test: Hypolipidemic activity was measured as reduction in rat serum cholesterol after oral administration in male Wistar rats at 10 mg / (kg day); type: functional; how it was run: as §1
Rattus norvegicus [6] = test: Hypolipidemic activity was measured as reduction in rat serum cholesterol after oral administration in male Wistar rats at 3 mg / (kg day); type: functional; how it was run: as §1
Rattus norvegicus [7] = test: Hypolipidemic activity was measured as reduction in rat serum cholesterol after oral administration in male Wistar rats at 50 mg / (kg day); type: functional; how it was run: as §1
Rattus norvegicus [8] = test: Minimum effective dose (MED) is the dose (mg/kg)that cause significant reduction in serum cholesterol of 30% compared to concurrent controls.; type: functional; parameters: unit: mg/kg
How it was run: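 MED was calculated from the log dose/response curve as the dose giving a statistically significant 30% fall in serum cholesterol versus concurrent controls. Measured in the 3-day oral cholesterol-fed rat screen, or in a 2-week test: groups of eight young male Wistar rats on cholesterol/cholic acid-supplemented or normal diet, dosed orally by gavage daily for 14 days, vehicle 0.5% tragacanth mucilage.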

Rattus norvegicus [9] = test: Hypolipidemic activity was measured as reduction in rat serum triglyceride after oral administration in male Wistar rats at 30 mg / (kg day); type: functional; how it was run: as §1
Rattus norvegicus [10] = test: Hypolipidemic activity was measured as reduction in rat serum cholesterol after oral administration in male Wistar rats at 200 mg / (kg day); type: functional; how it was run: as §1
Rattus norvegicus [11] = test: Hypolipidemic activity was measured as reduction in rat serum cholesterol after oral administration in male Wistar rats at 30 mg / (kg day); type: functional; how it was run: as §1
Rattus norvegicus [12] = test: Hypolipidemic activity was measured as reduction in rat serum triglyceride after oral administration in male Wistar rats at 200 mg / (kg day); type: functional; how it was run: as §1
Rattus norvegicus [13] = test: Hypolipidemic activity was measured as reduction in rat serum triglyceride after oral administration in male Wistar rats at 3 mg / (kg day); type: functional; how it was run: as §1
Rattus norvegicus [14] = test: Hypolipidemic activity was measured as reduction in rat serum triglyceride after oral administration in male Wistar rats at 10 mg / (kg day); type: functional; how it was run: as §1
Rattus norvegicus [15] = test: Hypolipidemic activity was measured as reduction in rat serum cholesterol after oral administration in male Wistar rats at 100 mg / (kg day); type: functional; how it was run: as §1
Rattus norvegicus [16] = test: Hypolipidemic activity was measured as reduction in rat serum cholesterol after oral administration in male Wistar rats at 1 mg / (kg day); type: functional; how it was run: as §1
Rattus norvegicus [17] = test: Hypolipidemic activity was measured as reduction in rat serum triglyceride after oral administration in male Wistar rats at 1 mg / (kg day); type: functional; how it was run: as §1

Row | SMILES | Reduction (Rattus norvegicus [2]) | Reduction (Rattus norvegicus [3]) [%] | Reduction (Rattus norvegicus [5]) [%] | MED (Rattus norvegicus [8]) | Reduction (Rattus norvegicus [9]) [%] | Reduction (Rattus norvegicus [10]) [%] | Reduction (Rattus norvegicus [11]) [%] | Reduction (Rattus norvegicus [12]) [%] | also measured
1 | Cc1cc(C(c2ccc(C(C)C)cc2)N2CCN(C)CC2)sn1 (stereo not drawn) | 63% | 85 | 28 | 9 | – | – | – | – | Reduction (Rattus norvegicus [1]): 72%; therapeutic safety margin (minimum lethal dose / MED) [4]: 15; Reduction (Rattus norvegicus [6]): 16%; Reduction (Rattus norvegicus [7]): 45%
2 | CCCCCc1ccc(C(c2ccns2)N2CCN(C)CC2)cc1 (stereo not drawn) | – | – | – | – | 23 | 87 | 26 | 85 | –
3 | Cc1cc(C(c2ccc(C(C)C)cc2)N2CCNCC2)sn1 (stereo in doubt; 33) | – | – | 43 | 8 | 66 | – | 67 | – | Reduction (Rattus norvegicus [13]): 26%; therapeutic safety margin (minimum lethal dose / MED) [4]: < 10; Reduction (Rattus norvegicus [6]): 2%; Reduction (Rattus norvegicus [14]): 38%
4 | COc1ccc(C(c2cc(C)ns2)N2CCN(C)CC2)cc1OC (stereo not drawn) | – | – | – | – | – | 7 | – | 4 | –
5 | CCCCc1ccc(C(c2cc(C)ns2)N2CCN(C)CC2)cc1 (stereo not drawn) | – | – | – | – | – | 75 | – | 66 | Reduction (Rattus norvegicus [1]): 25%; Reduction (Rattus norvegicus [7]): 45%
6 | CC(C)c1ccccc1C(c1ccns1)N1CCN(C)CC1 (stereo not drawn) | 77% | 71 | 32 | 10 | 36 | – | 43 | – | Reduction (Rattus norvegicus [13]): 14%; Reduction (Rattus norvegicus [6]): 15%; Reduction (Rattus norvegicus [14]): 31%
7 | CN1CCN(C(c2ccccc2)c2ccns2)CC1 (stereo not drawn) | – | – | – | – | – | 68 | – | 46 | Reduction (Rattus norvegicus [1]): 13%; Reduction (Rattus norvegicus [7]): 34%
8 | COc1ccc(C(c2cc(C)ns2)N2CCN(C)CC2)cc1 (stereo not drawn) | – | – | – | – | – | 0 | – | 23 | –
9 | Cc1ccc(C(c2ccns2)N2CCN(C)CC2)cc1 (stereo not drawn) | – | – | – | – | 9 | 30 | 4 | 36 | –
10 | Cc1cc(C(c2ccccc2)N2CCN(Cc3ccccc3)CC2)sn1 (stereo not drawn) | – | – | – | – | – | 26 | – | 56 | –
11 | CC(C)COc1ccccc1C(c1ccns1)N1CCN(C)CC1 (stereo not drawn) | – | – | 1 | 18 | 50 | 85 | 49 | 85 | Reduction (Rattus norvegicus [14]): 15%
12 | CCCc1ccc(C(c2ccns2)N2CCN(C)CC2)cc1 (stereo not drawn) | – | – | 48 | 3 | 34 | 82 | 65 | 86 | Reduction (Rattus norvegicus [13]): 18%; therapeutic safety margin (minimum lethal dose / MED) [4]: 20; Reduction (Rattus norvegicus [6]): 31%; Reduction (Rattus norvegicus [14]): 7%
13 | Cc1cnsc1C(c1ccc(C(C)C)cc1)N1CCN(C)CC1 (stereo not drawn) | 68% | 89 | 48 | 3 | 64 | – | 69 | – | Reduction (Rattus norvegicus [13]): 5%; therapeutic safety margin (minimum lethal dose / MED) [4]: 30; Reduction (Rattus norvegicus [6]): 31%; Reduction (Rattus norvegicus [14]): 42%
14 | Cc1cc(C(N)c2ccc(C(C)C)cc2)sn1 (stereo not drawn) | – | – | – | – | – | 34 | – | 9 | –
15 | Cc1cc(C(c2cccc([N+](=O)[O-])c2)N2CCN(C)CC2)sn1 (stereo not drawn) | – | 17 | – | – | – | – | – | – | Reduction (Rattus norvegicus [15]): 2%
16 | Cc1cc(C(c2ccccc2F)N2CCN(C)CC2)sn1 (stereo not drawn) | – | – | – | – | – | 25 | – | 57 | –
17 | Cc1noc(C)c1C(c1ccc(C(C)C)cc1)N1CCN(C)CC1 (stereo not drawn) | 87% | 66 | 67 | 2 | 69 | – | 80 | – | Reduction (Rattus norvegicus [16]): 8%; therapeutic safety margin (minimum lethal dose / MED) [4]: 100; Reduction (Rattus norvegicus [6]): 41% and 30%; Reduction (Rattus norvegicus [17]): 31%; Reduction (Rattus norvegicus [14]): 35%
18 | Cc1cnsc1C(c1ccc(C(C)C)cc1)N1CCN(CC(C)O)CC1 (stereo not drawn) | 64% | 81 | 45 | 5 | 65 | – | 50 | – | Reduction (Rattus norvegicus [13]): 22%; therapeutic safety margin (minimum lethal dose / MED) [4]: 12; Reduction (Rattus norvegicus [6]): 8%; Reduction (Rattus norvegicus [14]): 22%
19 | Cc1ccccc1C(c1c(C)noc1C)N1CCN(C)CC1 (stereo not drawn) | 80% | 75 | – | – | 21 | 88 | 28 | 84 | –
20 | COc1cccc(C(c2cc(C)ns2)N2CCN(C)CC2)c1 (stereo not drawn) | – | – | – | – | – | 3 | – | 2 | –
21 | CCc1ccc(C(c2ccns2)N2CCN(C)CC2)cc1 (stereo not drawn) | 74% and 58% | – | – | 10 | – | – | – | – | therapeutic safety margin (minimum lethal dose / MED) [4]: < 20; Reduction (Rattus norvegicus [15]): 32%
22 | CCOC(=O)N1CCN(C(c2ccc(C(C)C)cc2)c2cc(C)ns2)CC1 (stereo not drawn) | – | 6 | – | – | – | – | – | – | Reduction (Rattus norvegicus [15]): 10%
23 | COc1ccccc1C(c1cc(C)ns1)N1CCN(C)CC1 (stereo not drawn) | – | – | – | – | – | 75 | – | 78 | Reduction (Rattus norvegicus [1]): 17%; Reduction (Rattus norvegicus [7]): 26%
24 | Cc1cc(C(OCCN2CCCC2)c2ccc(C(C)C)cc2)sn1 (stereo not drawn) | – | 2 | – | – | – | – | – | – | Reduction (Rattus norvegicus [15]): 30%
25 | CCOc1ccccc1C(c1cc(C)ns1)N1CCN(C)CC1 (stereo not drawn) | – | 35 | – | – | – | – | – | – | Reduction (Rattus norvegicus [15]): 25%
26 | Cc1cnsc1C(c1ccc(C(C)C)cc1)N1CCN(CCCO)CC1 (stereo not drawn) | 80% | 78 | 63 | 5 | 55 | – | 75 | – | Reduction (Rattus norvegicus [13]): 17%; therapeutic safety margin (minimum lethal dose / MED) [4]: 20; Reduction (Rattus norvegicus [6]): 19%; Reduction (Rattus norvegicus [14]): 48%
27 | Cc1ccc(C(c2cc(C)ns2)N2CCN(C)CC2)c(C)c1 (stereo not drawn) | – | – | – | – | 31 | 56 | 1 | 52 | –
28 | CN1CCN(C(c2ccc(Cl)cc2)c2ccns2)CC1 (stereo not drawn) | 38% | 41 | – | 84 | – | 63 | – | 37 | Reduction (Rattus norvegicus [1]): 38%; Reduction (Rattus norvegicus [7]): 17%
29 | CN1CCN(C(c2ccccc2Cl)c2nccn2C)CC1 (stereo not drawn) | – | – | – | – | – | 53 | – | 64 | –
30 | Cc1ccccc1C(c1nccn1C)N1CCN(C)CC1 (stereo not drawn) | – | 29 | – | – | – | – | – | – | Reduction (Rattus norvegicus [15]): 5%
